Experimental data published in ChEMBL document CHEMBL3992510, “Urea Derivatives of 2-Aryl-benzothiazol-5-amines: A New Class of Potential Drugs for Human African Trypanosomiasis” (J Med Chem, 2017).

How the values were obtained:
[1] = tested on: Trypanosoma brucei brucei; assay: Antitrypanosomal activity against Trypanosoma brucei brucei BF427 assessed as growth inhibition measured after 48 hrs by Alamar blue assay; format: functional; settings: BF427, 48 h
Procedure, shortened: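 Bloodstream-form parasites in HMI-9 medium are exposed to serial compound dilutions in triplicate. Viability is read with Alamar Blue at 48 h. EC50 and EC90 come from nonlinear regression. Pentamidine isethionate is the control.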

HepG2 = assay: Cytotoxicity against human HepG2 cells assessed as growth inhibition after 48 hrs by Alamar blue assay; format: cell-based; settings: for EC50: Homo sapiens, HepG2, 48 h; for EC90: human, hepg2, 48 h
Procedure, shortened: (§1)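 CRL-8155 lymphoblasts or HepG2 hepatocellular carcinoma cells are exposed 48 h to serial compound dilutions in quadruplicate. Growth is read with Alamar Blue, and 50% and 90% inhibitory concentrations come from nonlinear regression. Quinacrine is the control.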

[2] = Selectivity index, ratio of EC50 for human CRL8155 cells to EC50 for Trypanosoma brucei brucei BF427; format: toxicity; settings: read-out: Ratio EC50
[3] = Cytotoxicity against human CRL8155 cells assessed as growth inhibition after 48 hrs by Alamar blue assay; format: cell-based; settings: for EC50: Homo sapiens, CRL8155, 48 h; for EC90: human, crl8155, 48 h; procedure, shortened: as §1
[4] = Selectivity index, ratio of EC50 for human HepG2 cells to EC50 for Trypanosoma brucei brucei BF427; format: toxicity; settings: read-out: Ratio EC50
[5] = Drug level in mouse brain at 5 mg/kg, ip administered as single dose measured at 1 hr post dose by liquid chromatography/tandem mass spectrometric analysis; format: ADME, organism-based; settings: read-out: Drug uptake
Procedure, shortened: (§2)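 Single ip dose of 5 mg/kg in 5% DMSO/7% Tween 80/3% EtOH in 0.9% saline, three mice per compound (six for one compound). At 1 h, plasma is separated by centrifugation and brain homogenized in acetonitrile. Both are quantified by LC-MS/MS, with brain corrected for 3% v/w blood. Brain/plasma ratio is reported as mean ± SEM.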

[6] = Drug level in mouse plasma at 5 mg/kg, ip administered as single dose measured at 1 hr post dose by liquid chromatography/tandem mass spectrometric analysis; format: ADME, organism-based; procedure, shortened: as §2
Liver [7] = assay: Half life in human liver microsomes at 1.5 uM in presence of NADPH by liquid chromatography/tandem mass spectrometric analysis; format: ADME, microsome
Liver [8] = assay: Half life in mouse liver microsomes at 1.5 uM in presence of NADPH by liquid chromatography/tandem mass spectrometric analysis; format: ADME, microsome

O=C(NCCc1nc(-c2cccc(F)c2)cs1)N1CCCc2ccccc21
EC50 [1]: 5.95 µM
EC90 [1]: 14 µM

O=C(Nc1nc2cc(-c3ccc(F)c(F)c3)ccc2s1)N1CCC(F)C1 (centres undefined)
EC50 [1]: 2.64 µM
EC90 [1]: 5.28 µM

O=C(Nc1ccc2sc(-c3ccccc3)nc2c1)c1cscn1
EC50 [1]: > 10 µM
EC90 [1]: > 10 µM

O=C(Nc1ccc2sc(-c3ccccc3F)nc2c1)N1CCCC1
EC50 (HepG2): > 50 µM
EC90 (HepG2): > 50 µM
selectivity ratio [2]: > 51
EC50 [3]: > 50 µM
EC90 [3]: > 50 µM
selectivity ratio [4]: > 51
EC50 [1]: 0.983 µM
EC90 [1]: 1.24 µM

NC1CCN(C(=O)Nc2ccc3sc(-c4ccc(F)c(F)c4)nc3c2)C1 (centres undefined)
EC50 [1]: 2.32 µM
EC90 [1]: 2.72 µM

O=C(Nc1ccc2sc(-c3ccc(F)cc3F)nc2c1)N1CCCC1
EC50 [1]: 0.929 µM
EC90 [1]: 1.48 µM

CC(C)(Cc1csc(-c2ccccc2)n1)NC(=O)N1CCCCCC1
EC50 [1]: > 10 µM
EC90 [1]: > 10 µM

O=C(NCCc1nc(-c2ccccc2)cs1)N1CCCCCC1
EC50 [1]: 0.11 µM
EC90 [1]: 0.236 µM

CN1CCN(C(=O)Nc2ccc3sc(-c4cccc(F)c4)nc3c2)CC1
EC50 [1]: 3.15 µM
EC90 [1]: 7.55 µM

O=C(Nc1ccc2sc(-c3ccccc3)nc2c1)c1cccs1
EC50 (HepG2): > 50 µM
EC90 (HepG2): > 50 µM
selectivity ratio [2]: > 57
EC50 [3]: > 50 µM
EC90 [3]: > 50 µM
selectivity ratio [4]: > 57
EC50 [1]: 0.882 µM
EC90 [1]: 2.13 µM

O=C(Nc1ccc2sc(-c3ccc(F)c(F)c3)nc2c1)N1CCC(F)(F)CC1
EC50 [1]: 2.98 µM
EC90 [1]: 4.17 µM

O=C1CCN(C(=O)NCCc2nc(-c3cccc(F)c3)cs2)CC1
EC50 (HepG2): > 50 µM
EC90 (HepG2): > 50 µM
selectivity ratio [2]: > 75
EC50 [3]: > 50 µM
EC90 [3]: > 50 µM
selectivity ratio [4]: > 75
EC50 [1]: 0.667 µM
EC90 [1]: 0.813 µM

COC1CCN(C(=O)Nc2ccc3sc(-c4ccc(F)c(F)c4)nc3c2)C1 (centres undefined)
EC50 [1]: 3.05 µM
EC90 [1]: 4.59 µM

O=C(Nc1ccc2sc(-c3ccc(F)c(F)c3)nc2c1)N1CCC(C(F)(F)F)C1 (centres undefined)
concentration at 1 h [5]: 1970 nM
concentration at 1 h [6]: 4150 nM
EC50 [1]: 1.69 µM
EC90 [1]: 4.88 µM

C[C@@H]1CCC[C@H](C)N1C(=O)NCCc1nc(-c2cccc(F)c2)cs1
EC50 (HepG2): > 50 µM
EC90 (HepG2): > 50 µM
selectivity ratio [2]: > 125
EC50 [3]: > 50 µM
EC90 [3]: > 50 µM
selectivity ratio [4]: > 125
EC50 [1]: 0.399 µM
EC90 [1]: 0.564 µM

N=C(N)c1ccc(OCCCCCOc2ccc(C(=N)N)cc2)cc1
EC50 (HepG2): > 100 µM
EC90 (HepG2): > 100 µM
selectivity ratio [2]: > 43200
EC50 [3]: 45.4 µM
EC90 [3]: > 100 µM
selectivity ratio [4]: > 93000
EC50 [1]: 0.00105 µM
EC90 [1]: 0.00354 µM

C[C@]12CC[C@H]3[C@@H](CCC4=CC(=O)CC[C@@]43C)[C@@H]1CC[C@@H]2O [TESTOSTERONE]
t1/2 (Liver [7]): 22.7 min
t1/2 (Liver [8]): 5.26 min

O=C(Nc1ccc2sc(-c3ccccc3)nc2c1)N1CC=CCC1
EC50 [1]: 1.12 µM
EC90 [1]: 1.35 µM

O=C(Nc1ccc2sc(-c3ccc(F)cc3)nc2c1)N1CCCC1
EC50 (HepG2): > 50 µM
EC90 (HepG2): > 50 µM
selectivity ratio [2]: > 133
EC50 [3]: > 50 µM
EC90 [3]: > 50 µM
selectivity ratio [4]: > 133
EC50 [1]: 0.375 µM
EC90 [1]: 0.895 µM

COc1ccc2c(c1)[C@]13CCCC[C@@H]1[C@H](C2)N(C)CC3 [DEXTROMETHORPHAN]
t1/2 (Liver [7]): 39.15 min
t1/2 (Liver [8]): 7.79 min

O=C(Nc1ccc2oc(-c3ccccc3)nc2c1)N1CCCC1
concentration at 1 h [5]: 397 nM
concentration at 1 h [6]: 270 nM
EC50 [1]: 5.25 µM
EC90 [1]: > 10 µM

CC(C)(CNC(=O)c1ccccc1)c1nc(-c2ccccc2)cs1
EC50 [1]: > 10 µM
EC90 [1]: > 10 µM

O=C(Nc1ccc2nc(-c3ccc(F)c(F)c3)sc2c1)N1CCC(F)C1 (centres undefined)
EC50 [1]: > 20 µM
EC90 [1]: > 20 µM

O=C(Nc1ccc2sc(-c3ccccc3)nc2c1)c1nccs1
EC50 [1]: 5.86 µM
EC90 [1]: > 10 µM

CC(C)(Cc1nc(-c2cccc(F)c2)cs1)NC(=O)c1ccccc1
EC50 [1]: > 10 µM
EC90 [1]: > 10 µM

CC(C)(Cc1csc(-c2ccccc2)n1)NC(=O)N1CCCC1
EC50 [1]: > 10 µM
EC90 [1]: > 10 µM

O=C(Nc1ccc2sc(-c3ccccc3)nc2c1)c1ccsc1
EC50 [1]: 1.57 µM
EC90 [1]: 2.49 µM

O=C(Nc1ccc2sc(-c3ccc(F)c(F)c3)nc2c1)N1CCC(O)C1 (centres undefined)
EC50 [1]: 7.68 µM
EC90 [1]: 13.6 µM

O=C(Nc1ccc2sc(-c3ccccc3F)nc2c1)N1CCCCC1
EC50 (HepG2): > 50 µM
EC90 (HepG2): > 50 µM
selectivity ratio [2]: > 53
EC50 [3]: > 50 µM
EC90 [3]: > 50 µM
selectivity ratio [4]: > 53
EC50 [1]: 0.935 µM
EC90 [1]: 1.14 µM

O=C(Nc1nc2ccc(-c3ccc(F)c(F)c3)cc2s1)N1CCC(F)C1 (centres undefined)
EC50 [1]: 2.23 µM
EC90 [1]: > 20 µM

Cc1nc2cc(NC(=O)N3CCCC3)ccc2s1
EC50 [1]: > 20 µM
EC90 [1]: > 20 µM

CCN(CC)CCCC(C)Nc1c2ccc(Cl)cc2nc2ccc(OC)cc12 (centres undefined) [QUINACRINE]
EC50 (HepG2): 10.4 µM
EC90 (HepG2): 18.2 µM
EC50 [3]: 4.23 µM
EC90 [3]: 9.94 µM

O=C(NCCc1nc(-c2cccc(F)c2)cs1)N1CCc2ccccc2C1
EC50 [1]: 9.76 µM
EC90 [1]: 13.8 µM

O=C(Nc1ccc2[nH]c(-c3ccccc3)nc2c1)c1ccccc1
EC50 [1]: > 10 µM
EC90 [1]: > 10 µM

O=C(Nc1ccc2sc(-c3ccc(F)cc3)nc2c1)c1ccccc1
EC50 [1]: 1.92 µM
EC90 [1]: 3 µM

N#CC1CCN(C(=O)Nc2ccc3sc(-c4ccc(F)c(F)c4)nc3c2)C1 (centres undefined)
EC50 [1]: 2.85 µM
EC90 [1]: 4.67 µM

O=C(Nc1ccc2sc(-c3cccc(F)c3)nc2c1)N1CCCCC1
EC50 (HepG2): > 50 µM
EC90 (HepG2): > 50 µM
t1/2 (Liver [7]): 8.9 min
selectivity ratio [2]: > 287
EC50 [3]: > 50 µM
EC90 [3]: > 50 µM
selectivity ratio [4]: > 287
t1/2 (Liver [8]): 11 min
EC50 [1]: 0.174 µM
EC90 [1]: 0.602 µM

O=C(Nc1ccc2scnc2c1)N1CCCC1
EC50 [1]: > 20 µM
EC90 [1]: > 20 µM

CC(C)(Cc1csc(-c2ccccc2)n1)NC(=O)c1ccccc1
EC50 [1]: > 10 µM
EC90 [1]: > 10 µM

O=C(Nc1ccc2oc(-c3ccccc3)nc2c1)c1ccccc1
t1/2 (Liver [7]): 60 min
t1/2 (Liver [8]): 17 min
EC50 [1]: > 10 µM
EC90 [1]: > 10 µM

O=C(Nc1ccc2sc(-c3ccccc3)nc2c1)N1CCSC1
EC50 [1]: 1.24 µM
EC90 [1]: 2.38 µM

CC(C)(Cc1nc(-c2ccccc2)cs1)NC(=O)c1ccccc1
EC50 [1]: > 10 µM
EC90 [1]: > 10 µM

O=C(Nc1ccc2sc(-c3ccc(F)cc3)nc2c1)N1CCCCC1
EC50 (HepG2): > 50 µM
EC90 (HepG2): > 50 µM
selectivity ratio [2]: > 117
EC50 [3]: > 50 µM
EC90 [3]: > 50 µM
selectivity ratio [4]: > 117
EC50 [1]: 0.427 µM
EC90 [1]: 0.737 µM

O=C(Nc1ccc2sc(-c3cccc(F)c3)nc2c1)c1ccccc1
EC50 [1]: 1.78 µM
EC90 [1]: 3.62 µM

O=C(Nc1ccc2sc(-c3cccc(F)c3)nc2c1)N1CCN(C(=O)Nc2ccc3sc(-c4cccc(F)c4)nc3c2)CC1
EC50 [1]: > 20 µM
EC90 [1]: > 20 µM
